# Test results: ChEMBL document CHEMBL4229410, “Facile construction of fused benzimidazole-isoquinolinones that induce cell-cycle arrest and apoptosis in colorectal cancer cells” (Bioorg Med Chem, 2018)
# Activity calls are given as the source filed them. The calls are words filed in the database; no cut-off is given here.
# Experiments:
# [1] = target: Mast/stem cell growth factor receptor Kit (Homo sapiens, UniProt P10721); experiment: Binding affinity to human KIT (I571 to D952 residues) expressed in bacterial expression system by KINOMEscan assay
# [2] = target: cAMP-dependent protein kinase catalytic subunit alpha (Homo sapiens, UniProt P17612); experiment: Inhibition of human PKACalpha (G10 to F351 residues) expressed in bacterial expression system assessed as residual activity at 5 uM by KINOMEscan assay relative to control
# SW-620 [3] = experiment: Upregulation of p53 expression in human SW620 cells after 48 hrs by Western blot analysis; type: functional, cell-based
# [4] = target: Serine/threonine-protein kinase STK11 (Homo sapiens, UniProt Q15831); experiment: Binding affinity to full length human LKB1 (M1 to Q433 residues) expressed in bacterial expression system by KINOMEscan assay
# SW-620 [5] = experiment: Induction of apoptosis in human SW620 cells assessed as increase in apoptotic bodies after 48 hrs by Hoechst 33342 staining based fluorescence microscopic analysis; type: functional, cell-based
# [6] = target: Rho-associated protein kinase 2 (Homo sapiens, UniProt O75116); experiment: Inhibition of human ROCK2 (M1 to T431 residues) expressed in mammalian expression system assessed as residual activity at 5 uM by KINOMEscan assay relative to control
# HT-29 [7] = experiment: Cell cycle arrest in human HT-29 cells assessed as accumulation at S-phase at 25 uM after 48 hrs by propidium iodide staining based flow cytometry (reference value: 37.82%); type: functional
# [8] = target: Casein kinase I isoform delta (Homo sapiens, UniProt P48730); experiment: Inhibition of full length human CSNK1D (M1 to K409 residues) expressed in bacterial expression system assessed as residual activity at 5 uM by KINOMEscan assay relative to control
# HT-29 [9] = experiment: Induction of apoptosis in human HT-29 cells assessed as early apoptotic cells at 75 uM after 48 hrs by Annexin-V-FITC/propidium iodide staining based flow cytometry (reference value: 1%); type: functional
# [10] = target: MAP/microtubule affinity-regulating kinase 3 (Homo sapiens, UniProt P27448); experiment: Binding affinity to full length human MARK3 (M1 to L729 residues) expressed in bacterial expression system by KINOMEscan assay
# HT-29 [11] = experiment: Induction of apoptosis in human HT-29 cells assessed as increase in apoptotic bodies after 48 hrs by Hoechst 33342 staining based fluorescence microscopic analysis; type: functional, cell-based
# Method in brief: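 HT29 cells in 24-well plates were treated at 0, 25, 50 or 75 μM for 48 h and fixed 20 min in 4% paraformaldehyde. After Hoechst 33342 staining for 15 min at 37 °C, apoptotic bodies and chromatin condensation were scored by fluorescence microscopy.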
# SW-620 [12] = experiment: Induction of apoptosis in human SW620 cells assessed as early apoptotic cells at 50 uM after 48 hrs by Annexin-V-FITC/propidium iodide staining based flow cytometry (reference value: 0.4%); type: functional
# HT-29 [13] = experiment: Cell cycle arrest in human HT-29 cells assessed as accumulation at S-phase at 50 uM after 48 hrs by propidium iodide staining based flow cytometry (reference value: 37.82%); type: functional
# [14] = target: Insulin-like growth factor 1 receptor (Homo sapiens, UniProt P08069); experiment: Binding affinity to human IGF1R (L972 to D1294 residues) expressed in bacterial expression system by KINOMEscan assay
# HT-29 [15] = experiment: Cell cycle arrest in human HT-29 cells assessed as accumulation at G1-phase at 25 uM after 48 hrs by propidium iodide staining based flow cytometry (reference value: 41.86%); type: functional
# [16] = target: Dual specificity mitogen-activated protein kinase kinase 1 (Homo sapiens, UniProt Q02750); experiment: Binding affinity to full length human MEK1 (M1 to V393 residues) expressed in mammalian expression system by KINOMEscan assay
# [17] = target: Mitogen-activated protein kinase 10 (Homo sapiens, UniProt P53779); experiment: Binding affinity to human JNK3 (V28 to Q422 residues) expressed in mammalian expression system by KINOMEscan assay
# [18] = target: Inhibitor of nuclear factor kappa-B kinase subunit beta (Homo sapiens, UniProt O14920); experiment: Binding affinity to full length human IKKbeta (M1 to S756 residues) expressed in mammalian expression system by KINOMEscan assay
# Homo sapiens [19] = species: Homo sapiens; experiment: Inhibition of PI3K in human SW620 cells assessed as reduction in AKT phosphorylation at S473 residue up to 75 uM after 48 hrs by Western blot analysis; type: cell-based
# [20] = target: Serine/threonine-protein kinase PAK 4 (Homo sapiens, UniProt O96013); experiment: Inhibition of partial length human PAK4 (Q144 to R438 residues) expressed in bacterial expression system assessed as residual activity at 5 uM by KINOMEscan assay relative to control
# SW-620 [21] = experiment: Induction of apoptosis in human SW620 cells after 48 hrs by Annexin-V-FITC/propidium iodide staining based flow cytometry; type: functional, cell-based
# [22] = target: Ribosomal protein S6 kinase alpha-3 (Homo sapiens, UniProt P51812); experiment: Binding affinity to human N-terminal RSK2 kinase domain 1 (M1 to D394 residues) expressed in mammalian expression system by KINOMEscan assay
# [23] = target: Serine/threonine-protein kinase pim-2 (Homo sapiens, UniProt Q9P1W9); experiment: Inhibition of human PIM2 (M1 to E291 residues) expressed in bacterial expression system assessed as residual activity at 5 uM by KINOMEscan assay relative to control
# [24] = target: Dual specificity tyrosine-phosphorylation-regulated kinase 1B (Homo sapiens, UniProt Q9Y463); experiment: Binding affinity to full length human DYRK1B (M1 to S629 residues) expressed in bacterial expression system by KINOMEscan assay
# SW-620 [25] = experiment: Cell cycle arrest in human SW620 cells assessed as accumulation at G2-phase at 25 uM after 48 hrs by propidium iodide staining based flow cytometry (reference value: 14.08%); type: functional
# [26] = target: Activin receptor type-1B (Homo sapiens) (UniProt P36896); experiment: Inhibition of human ACVR1B (S187 to I505 residues) expressed in bacterial expression system assessed as residual activity at 5 uM by KINOMEscan assay relative to control
# [27] = target: MAP kinase-interacting serine/threonine-protein kinase 2 (Homo sapiens, UniProt Q9HBH9); experiment: Binding affinity to human MKNK2 (G63 to S388 residues) expressed in mammalian expression system by KINOMEscan assay
# [28] = Growth inhibition of human FHC cells after 48 hrs by MTT assay; type: cell-based
# [29] = target: Cyclin-dependent kinase 3 (Homo sapiens, UniProt Q00526); experiment: Binding affinity to full length human CDK3 (M1 to H305 residues) expressed in bacterial expression system by KINOMEscan assay
# Homo sapiens [30] = species: Homo sapiens; experiment: Inhibition of PI3K/AKT signaling pathway in human SW620 cells assessed as reduction in mTOR phosphorylation up to 75 uM after 48 hrs by Western blot analysis; type: cell-based
# HT-29 [31] = experiment: Induction of apoptosis in human HT-29 cells assessed as late apoptotic cells at 50 uM after 48 hrs by Annexin-V-FITC/propidium iodide staining based flow cytometry (reference value: 4.1%); type: functional
# Sequence of MAP/microtubule affinity-regulating kinase 3 (P27448 whole entry, the tested form may be a part): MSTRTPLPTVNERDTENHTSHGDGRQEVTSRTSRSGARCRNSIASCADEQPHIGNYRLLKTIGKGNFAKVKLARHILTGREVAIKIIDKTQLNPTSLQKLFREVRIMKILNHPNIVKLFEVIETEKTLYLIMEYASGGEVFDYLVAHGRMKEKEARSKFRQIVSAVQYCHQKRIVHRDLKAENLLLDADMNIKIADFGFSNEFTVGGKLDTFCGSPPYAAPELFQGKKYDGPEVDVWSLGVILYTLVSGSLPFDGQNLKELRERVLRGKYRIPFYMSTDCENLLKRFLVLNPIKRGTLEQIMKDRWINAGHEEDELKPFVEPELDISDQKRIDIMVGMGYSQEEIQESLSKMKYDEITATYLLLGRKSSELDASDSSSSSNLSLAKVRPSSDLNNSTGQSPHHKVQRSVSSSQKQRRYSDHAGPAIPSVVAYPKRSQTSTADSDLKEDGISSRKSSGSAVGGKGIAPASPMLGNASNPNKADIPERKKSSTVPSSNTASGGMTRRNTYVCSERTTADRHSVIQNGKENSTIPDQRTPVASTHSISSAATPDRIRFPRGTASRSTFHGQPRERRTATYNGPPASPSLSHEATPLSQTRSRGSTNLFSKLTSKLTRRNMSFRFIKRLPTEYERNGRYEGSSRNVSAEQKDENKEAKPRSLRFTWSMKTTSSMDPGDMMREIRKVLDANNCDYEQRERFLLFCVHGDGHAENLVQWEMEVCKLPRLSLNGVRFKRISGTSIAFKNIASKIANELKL
# Sequence of Casein kinase I isoform delta (P48730 whole entry, looked up, the tested form may be a part, canonical isoform): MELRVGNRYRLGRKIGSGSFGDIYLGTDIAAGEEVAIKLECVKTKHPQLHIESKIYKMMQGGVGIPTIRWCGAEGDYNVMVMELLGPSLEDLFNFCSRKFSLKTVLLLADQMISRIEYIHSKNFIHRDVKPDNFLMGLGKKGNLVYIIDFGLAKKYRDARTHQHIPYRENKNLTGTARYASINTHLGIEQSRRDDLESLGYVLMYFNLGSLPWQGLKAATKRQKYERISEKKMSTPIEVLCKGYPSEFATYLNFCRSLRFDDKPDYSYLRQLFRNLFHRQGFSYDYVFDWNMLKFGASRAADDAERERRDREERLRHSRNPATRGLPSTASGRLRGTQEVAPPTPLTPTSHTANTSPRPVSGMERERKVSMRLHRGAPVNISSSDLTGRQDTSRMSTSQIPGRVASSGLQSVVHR
# Sequence of Mast/stem cell growth factor receptor Kit (P10721 whole entry, the tested form may be a part): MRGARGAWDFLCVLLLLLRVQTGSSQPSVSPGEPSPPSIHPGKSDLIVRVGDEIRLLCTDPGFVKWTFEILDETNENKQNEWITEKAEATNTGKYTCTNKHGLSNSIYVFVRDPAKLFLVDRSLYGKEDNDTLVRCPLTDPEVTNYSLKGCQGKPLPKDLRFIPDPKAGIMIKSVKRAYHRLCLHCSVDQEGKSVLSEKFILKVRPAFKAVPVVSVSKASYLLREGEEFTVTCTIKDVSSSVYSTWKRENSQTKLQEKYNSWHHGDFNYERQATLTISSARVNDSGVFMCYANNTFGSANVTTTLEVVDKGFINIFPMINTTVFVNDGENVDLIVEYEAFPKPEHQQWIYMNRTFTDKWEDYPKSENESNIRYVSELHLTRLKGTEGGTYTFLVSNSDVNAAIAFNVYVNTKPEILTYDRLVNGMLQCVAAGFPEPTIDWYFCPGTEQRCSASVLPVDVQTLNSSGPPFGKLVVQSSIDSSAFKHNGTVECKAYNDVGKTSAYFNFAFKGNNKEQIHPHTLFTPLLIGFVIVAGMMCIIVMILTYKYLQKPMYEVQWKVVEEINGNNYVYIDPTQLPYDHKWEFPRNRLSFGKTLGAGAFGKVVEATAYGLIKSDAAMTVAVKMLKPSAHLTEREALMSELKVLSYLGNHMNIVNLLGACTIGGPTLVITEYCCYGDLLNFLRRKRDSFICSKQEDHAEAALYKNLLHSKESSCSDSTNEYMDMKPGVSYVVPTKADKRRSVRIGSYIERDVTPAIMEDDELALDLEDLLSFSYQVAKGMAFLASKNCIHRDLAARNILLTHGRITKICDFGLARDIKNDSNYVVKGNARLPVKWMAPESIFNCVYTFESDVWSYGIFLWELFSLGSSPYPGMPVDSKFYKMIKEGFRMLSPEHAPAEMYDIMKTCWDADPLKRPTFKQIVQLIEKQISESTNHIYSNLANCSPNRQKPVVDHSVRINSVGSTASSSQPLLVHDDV
# Sequence of Mitogen-activated protein kinase 10 (P53779 whole entry, the tested form may be a part): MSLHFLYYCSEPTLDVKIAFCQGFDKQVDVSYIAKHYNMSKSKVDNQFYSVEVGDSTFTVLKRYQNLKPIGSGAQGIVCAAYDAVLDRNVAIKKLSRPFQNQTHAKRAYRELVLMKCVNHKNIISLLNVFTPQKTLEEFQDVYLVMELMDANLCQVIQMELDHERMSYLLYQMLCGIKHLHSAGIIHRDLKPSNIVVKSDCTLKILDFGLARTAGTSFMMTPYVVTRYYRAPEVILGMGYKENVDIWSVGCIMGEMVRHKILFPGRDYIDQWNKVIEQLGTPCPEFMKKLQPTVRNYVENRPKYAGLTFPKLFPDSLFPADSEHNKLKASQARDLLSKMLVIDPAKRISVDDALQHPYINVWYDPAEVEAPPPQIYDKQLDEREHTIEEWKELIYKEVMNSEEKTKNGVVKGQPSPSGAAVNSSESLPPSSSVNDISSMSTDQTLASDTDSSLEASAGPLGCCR
# Sequence of Serine/threonine-protein kinase STK11 (Q15831 whole entry, the tested form may be a part): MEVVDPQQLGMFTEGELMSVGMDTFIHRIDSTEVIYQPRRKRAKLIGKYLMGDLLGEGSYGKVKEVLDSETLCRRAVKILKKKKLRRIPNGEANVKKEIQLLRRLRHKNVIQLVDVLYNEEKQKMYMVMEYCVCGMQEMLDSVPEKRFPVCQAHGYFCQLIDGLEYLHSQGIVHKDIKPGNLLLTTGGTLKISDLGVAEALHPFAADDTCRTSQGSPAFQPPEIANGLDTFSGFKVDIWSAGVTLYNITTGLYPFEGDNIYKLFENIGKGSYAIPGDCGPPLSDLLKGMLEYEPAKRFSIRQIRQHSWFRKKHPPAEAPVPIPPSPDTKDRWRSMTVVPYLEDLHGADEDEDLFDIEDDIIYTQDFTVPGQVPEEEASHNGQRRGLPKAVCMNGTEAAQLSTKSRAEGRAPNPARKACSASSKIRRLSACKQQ
# Sequence of Serine/threonine-protein kinase PAK 4 (O96013 whole entry, looked up, the tested form may be a part): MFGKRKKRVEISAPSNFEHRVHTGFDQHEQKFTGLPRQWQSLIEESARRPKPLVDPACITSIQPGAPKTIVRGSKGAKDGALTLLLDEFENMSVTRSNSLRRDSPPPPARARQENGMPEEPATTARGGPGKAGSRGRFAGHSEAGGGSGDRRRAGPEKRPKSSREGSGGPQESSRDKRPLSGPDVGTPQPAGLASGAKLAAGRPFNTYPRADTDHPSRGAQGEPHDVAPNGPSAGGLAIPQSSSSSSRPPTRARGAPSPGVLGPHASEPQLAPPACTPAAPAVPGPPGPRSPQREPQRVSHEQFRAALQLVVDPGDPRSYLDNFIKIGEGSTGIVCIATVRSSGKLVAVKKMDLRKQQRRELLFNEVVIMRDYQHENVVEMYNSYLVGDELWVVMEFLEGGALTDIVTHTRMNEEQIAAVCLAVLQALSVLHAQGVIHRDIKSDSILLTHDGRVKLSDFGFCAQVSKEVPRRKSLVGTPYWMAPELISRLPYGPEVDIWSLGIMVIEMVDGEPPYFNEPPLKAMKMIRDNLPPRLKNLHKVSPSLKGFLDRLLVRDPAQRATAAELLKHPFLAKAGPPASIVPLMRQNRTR
# Sequence of Inhibitor of nuclear factor kappa-B kinase subunit beta (O14920 whole entry, the tested form may be a part): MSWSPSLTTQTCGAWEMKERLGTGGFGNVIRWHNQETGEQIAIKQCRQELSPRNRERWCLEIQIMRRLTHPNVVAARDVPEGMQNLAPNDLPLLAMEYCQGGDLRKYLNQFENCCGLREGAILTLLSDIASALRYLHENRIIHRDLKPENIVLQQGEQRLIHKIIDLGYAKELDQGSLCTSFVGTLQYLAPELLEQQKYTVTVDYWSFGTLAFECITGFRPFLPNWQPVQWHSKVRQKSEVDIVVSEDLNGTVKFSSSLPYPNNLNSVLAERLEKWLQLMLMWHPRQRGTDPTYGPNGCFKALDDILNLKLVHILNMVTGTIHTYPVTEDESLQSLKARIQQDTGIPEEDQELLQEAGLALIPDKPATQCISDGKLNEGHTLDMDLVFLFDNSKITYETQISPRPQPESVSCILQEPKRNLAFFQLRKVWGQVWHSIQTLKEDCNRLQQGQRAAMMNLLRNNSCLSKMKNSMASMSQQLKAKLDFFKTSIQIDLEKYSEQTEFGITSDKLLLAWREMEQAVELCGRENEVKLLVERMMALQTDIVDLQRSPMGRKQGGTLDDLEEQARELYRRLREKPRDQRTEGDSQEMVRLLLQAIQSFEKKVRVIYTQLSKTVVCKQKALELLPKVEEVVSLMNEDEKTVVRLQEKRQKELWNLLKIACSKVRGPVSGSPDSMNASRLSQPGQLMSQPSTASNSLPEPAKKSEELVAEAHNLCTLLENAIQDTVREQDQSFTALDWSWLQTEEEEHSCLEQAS
# Sequence of MAP kinase-interacting serine/threonine-protein kinase 2 (Q9HBH9 whole entry, the tested form may be a part): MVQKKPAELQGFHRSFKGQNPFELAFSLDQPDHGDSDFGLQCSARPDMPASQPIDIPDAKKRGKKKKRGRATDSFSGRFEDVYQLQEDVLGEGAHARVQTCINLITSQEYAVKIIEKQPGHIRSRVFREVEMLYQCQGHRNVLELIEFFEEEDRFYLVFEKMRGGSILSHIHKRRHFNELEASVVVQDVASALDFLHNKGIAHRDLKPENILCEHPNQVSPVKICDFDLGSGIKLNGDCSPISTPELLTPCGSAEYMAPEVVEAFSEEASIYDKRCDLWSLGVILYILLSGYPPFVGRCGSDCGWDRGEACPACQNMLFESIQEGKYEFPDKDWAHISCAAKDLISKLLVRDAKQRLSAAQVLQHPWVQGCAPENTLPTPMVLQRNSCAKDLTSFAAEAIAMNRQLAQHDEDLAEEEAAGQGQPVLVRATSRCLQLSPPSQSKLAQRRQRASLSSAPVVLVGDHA
compound,measurement,setting,value
CC(C)CN(C(=O)c1cccnc1)c1c2ccccc2c(=O)n2c1[nH]c1ccccc12,Kd,[1],≥ 5 µM
same,Activity,[2],88%
same,Activity,SW-620 [3],Dose-dependent effect
same,Kd,[4],≥ 5 µM
same,Activity,SW-620 [5],Dose-dependent effect
same,Activity,[6],80%
same,Activity,HT-29 [7],37.2%
same,Activity,[8],90%
same,Activity,HT-29 [9],0.3%
same,Kd,[10],≥ 5 µM
same,Activity,HT-29 [11],Dose-dependent effect
same,Activity,SW-620 [12],0.6%
same,Activity,HT-29 [13],35.86%
same,Kd,[14],≥ 5 µM
same,Activity,HT-29 [15],42.5%
same,Kd,[16],≥ 5 µM
same,Kd,[17],≥ 5 µM
same,Kd,[18],≥ 5 µM
same,inhibition,Homo sapiens [19],Active
same,Activity,[20],82%
same,Activity,SW-620 [21],Dose-dependent effect
same,Kd,[22],≥ 5 µM
same,Activity,[23],100%
same,Kd,[24],≥ 5 µM
same,Activity,SW-620 [25],14.72%
same,Activity,[26],92%
same,Kd,[27],≥ 5 µM
same,GI50 at 48 h,[28],> 200 µM
same,Kd,[29],≥ 5 µM
same,inhibition,Homo sapiens [30],Active
same,Activity,HT-29 [31],13.7%
